{"source": "ChEMBL document CHEMBL4354800", "about": "“Amphiphilic nebramine-based hybrids Rescue legacy antibiotics from intrinsic resistance in multidrug-resistant Gram-negative bacilli” (Eur J Med Chem, 2019)", "type_in_all_cases": "functional", "key": {"Pseudomonas aeruginosa [1]": {"tested_on": "Pseudomonas aeruginosa", "experiment": "Potentiation of minocycline-induced antimicrobial activity against MDR/XDR Pseudomonas aeruginosa isolate PA260-97103 harboring GyrA Thr83Ile mutant assessed as minocycline MIC50 incubated for 18 hrs by broth microdilution method (reference value: 16 microg/ml)", "settings": "isolate PA260-97103, 18 h"}, "Pseudomonas aeruginosa [2]": {"tested_on": "Pseudomonas aeruginosa", "experiment": "Potentiation of rifampicin-induced antimicrobial activity against MDR/XDR Pseudomonas aeruginosa isolate 101243 devoid of GyrA Thr83Ile mutant assessed as rifampicin MIC50 incubated for 18 hrs by broth microdilution method (reference value: 8 microg/ml)", "settings": "isolate 101243, 18 h"}, "Pseudomonas aeruginosa [3]": {"tested_on": "Pseudomonas aeruginosa", "experiment": "Potentiation of rifampicin-induced antimicrobial activity against MDR/XDR Pseudomonas aeruginosa isolate PA264-104354 harboring GyrA Thr83Ile mutant assessed as rifampicin MIC80 incubated for 18 hrs by broth microdilution method (reference value: 16 microg/ml)", "settings": "isolate PA264-104354, 18 h"}, "Pseudomonas aeruginosa [4]": {"tested_on": "Pseudomonas aeruginosa", "experiment": "Potentiation of rifampicin-induced antimicrobial activity against MDR/XDR Pseudomonas aeruginosa isolate 100036 harboring GyrA Thr83Ile mutant assessed as rifampicin MIC80 incubated for 18 hrs by broth microdilution method (reference value: 16 microg/ml)", "settings": "isolate 100036, 18 h"}, "Klebsiella pneumoniae [5]": {"tested_on": "Klebsiella pneumoniae", "experiment": "Potentiation of rifampicin-induced antibacterial activity against Klebsiella pneumoniae 116381 assessed as fold reduction in rifampicin MIC at 7.5 uM incubated for 18 hrs by broth dilution method", "procedure,_shortened": "(§1)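 Antibiotic MIC determined by CLSI broth microdilution (MHB, 5 × 10^5 CFU/mL, 18 h, 37 °C), once alone and once with a fixed concentration of the adjuvant. Potentiation is the ratio of the antibiotic MIC alone to its MIC in the presence of the adjuvant.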"}, "Pseudomonas aeruginosa [6]": {"tested_on": "Pseudomonas aeruginosa", "experiment": "Potentiation of minocycline-induced antimicrobial activity against MDR/XDR Pseudomonas aeruginosa isolate PA260-97103 harboring GyrA Thr83Ile mutant assessed as minocycline MIC80 incubated for 18 hrs by broth microdilution method (reference value: 32 microg/ml)", "settings": "isolate PA260-97103, 18 h"}, "Pseudomonas aeruginosa [7]": {"tested_on": "Pseudomonas aeruginosa", "experiment": "Potentiation of minocycline-induced antimicrobial activity against MDR/XDR Pseudomonas aeruginosa isolate PA264-104354 harboring GyrA Thr83Ile mutant assessed as minocycline MIC80 incubated for 18 hrs by broth microdilution method (reference value: 32 microg/ml)", "settings": "isolate PA264-104354, 18 h"}, "Pseudomonas aeruginosa [8]": {"tested_on": "Pseudomonas aeruginosa", "experiment": "Potentiation of minocycline-induced antimicrobial activity against MDR/XDR Pseudomonas aeruginosa isolate PA259-96918 harboring GyrA Thr83Ile mutant assessed as minocycline MIC80 incubated for 18 hrs by broth microdilution method (reference value: 32 microg/ml)", "settings": "isolate PA259-96918, 18 h"}, "Acinetobacter baumannii [9]": {"tested_on": "Acinetobacter baumannii", "experiment": "Potentiation of minocycline-induced antibacterial activity against multidrug-resistant Acinetobacter baumannii AB92247 assessed as fold reduction in minocycline MIC at 4.1 uM incubated for 18 hrs by broth dilution method"}, "Klebsiella pneumoniae [10]": {"tested_on": "Klebsiella pneumoniae", "experiment": "Potentiation of minocycline-induced antibacterial activity against Klebsiella pneumoniae 113250 assessed as fold reduction in minocycline MIC at 4.1 uM incubated for 18 hrs by broth dilution method", "procedure,_shortened": "as §1"}, "Pseudomonas aeruginosa [11]": {"tested_on": "Pseudomonas aeruginosa", "experiment": "Potentiation of rifampicin-induced bactericidal activity in MDR/XDR Pseudomonas aeruginosa isolate PA259-96918 harboring GyrA T83I mutant assessed as complete eradication of bacteria at 4 ug/ml incubated for 4 hrs in presence of 1 to 4 ug/ml rifampicin by time kill curve assay", "procedure,_shortened": "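Time-kill assay against XDR P. aeruginosa PA259. Overnight culture adjusted to 0.5 McFarland in saline, diluted 1:50 in LB. Incubated at 37 °C for 24 h with rifampicin and adjuvant, alone or combined at various concentrations. Aliquots taken at intervals, serially diluted in PBS and plated on LB agar. Colonies counted after 20 h at 37 °C. Untreated cells as control.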"}, "Pseudomonas aeruginosa [12]": {"tested_on": "Pseudomonas aeruginosa", "experiment": "Antimicrobial activity against XDR Pseudomonas aeruginosa isolate PA264 infected in Galleria mellonella larvae assessed as survival rate at 50 mg/kg co-administered with 50 mg/kg rifampicin at 2 hrs post-inoculation measured after 24 hrs relative to control", "procedure,_shortened": "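G. mellonella larvae were injected with ~5 CFU of P. aeruginosa PA264 (10 µL of 5 × 10^2 CFU/mL in PBS) and held 2 h at 37 °C. A single 10 µL injection followed: monotherapy or rifampicin + compound (25+25, 50+50 or 75+75 mg/kg), with PBS as control. Larvae kept at 37 °C were scored every 6 h to 24 h; dead = no response to touch. n = 30 (two runs of 15); Kaplan-Meier.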"}, "Escherichia coli": {"tested_on": "Escherichia coli", "experiment": "Antimicrobial activity against Escherichia coli 94474 incubated for 18 hrs by broth dilution method", "settings": "Escherichia coli, 94474, 18 h", "procedure,_shortened": "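CLSI broth microdilution. Overnight cultures were adjusted to 0.5 McFarland in saline, diluted 1:50 in Mueller-Hinton broth, and inoculated at a final 5 × 10^5 CFU/mL. Compounds were tested as 2-fold serial dilutions and incubated 18 h at 37 °C. MIC was the lowest concentration with no visible turbidity, confirmed by absorbance at 590 nm.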"}, "Acinetobacter baumannii [13]": {"tested_on": "Acinetobacter baumannii", "experiment": "Antimicrobial activity against multidrug-resistant Acinetobacter baumannii AB92247 incubated for 18 hrs by broth dilution method", "settings": "AB92247, 18 h", "procedure,_shortened": "(§2)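 Broth microdilution per CLSI: overnight cultures set to 0.5 McFarland in saline, diluted 1:50 in Mueller-Hinton broth to a final 5 × 10^5 CFU/mL, added to 2-fold serial dilutions, incubated 18 h at 37 °C; MIC is the lowest concentration without visible turbidity, confirmed at 590 nm.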"}, "Acinetobacter baumannii [14]": {"tested_on": "Acinetobacter baumannii", "experiment": "Antimicrobial activity against multidrug-resistant Acinetobacter baumannii ATCC 17978 incubated for 18 hrs by broth dilution method", "settings": "ATCC 17978, 18 h", "procedure,_shortened": "as §2"}, "Pseudomonas aeruginosa [15]": {"tested_on": "Pseudomonas aeruginosa", "experiment": "Potentiation of ciprofloxacin-induced antibacterial activity against MDR/XDR Pseudomonas aeruginosa isolate 101885 harboring GyrA T83I mutant assessed as fold reduction in ciprofloxacin MIC at 9 uM incubated for 18 hrs by broth microdilution method"}, "Pseudomonas aeruginosa [16]": {"tested_on": "Pseudomonas aeruginosa", "experiment": "Potentiation of ciprofloxacin-induced antibacterial activity against MDR/XDR Pseudomonas aeruginosa isolate PA262-101856 harboring GyrA T83I mutant assessed as fold reduction in ciprofloxacin MIC at 9 uM incubated for 18 hrs by broth microdilution method"}, "Pseudomonas aeruginosa [17]": {"tested_on": "Pseudomonas aeruginosa", "experiment": "Potentiation of ciprofloxacin-induced antibacterial activity against MDR/XDR Pseudomonas aeruginosa isolate PA260-97103 harboring GyrA T83I mutant assessed as fold reduction in ciprofloxacin MIC at 9 uM incubated for 18 hrs by broth microdilution method"}, "Pseudomonas aeruginosa [18]": {"tested_on": "Pseudomonas aeruginosa", "experiment": "Potentiation of minocycline-induced antibacterial activity against wild type Pseudomonas aeruginosa PAO1 assessed as fold reduction in minocycline MIC at 9 uM incubated for 18 hrs by broth microdilution method", "procedure,_shortened": "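CLSI broth microdilution. Overnight cultures were set to 0.5 McFarland in saline, diluted 1:50 in Mueller-Hinton broth to a final 5 × 10^5 CFU/mL, and incubated 18 h at 37 °C against 2-fold antibiotic dilutions. A fixed adjuvant level was present throughout. MIC = lowest concentration with no visible turbidity, confirmed at 590 nm. Potentiation = fold drop in antibiotic MIC versus antibiotic alone.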"}}, "data": [{"smiles": "COc1c(N2C[C@@H]3CCCN(CCCCCCCCCCCCO[C@@H]4[C@@H](O)[C@H](N)C[C@H](N)[C@H]4O[C@H]4O[C@H](CN)[C@@H](O)C[C@H]4N)[C@@H]3C2)c(F)cc2c(=O)c(C(=O)O)cn(C3CC3)c12.Cl.Cl.Cl.Cl.Cl", "values": [{"measurement": "MIC50", "setting": "Pseudomonas aeruginosa [1]", "result": 0.5, "unit": "µg/mL"}, {"measurement": "MIC50", "setting": "Pseudomonas aeruginosa [2]", "result": 0.06, "unit": "µg/mL"}, {"measurement": "MIC80", "setting": "Pseudomonas aeruginosa [3]", "result": 0.13, "unit": "µg/mL"}, {"measurement": "MIC80", "setting": "Pseudomonas aeruginosa [4]", "result": 0.13, "unit": "µg/mL"}, {"measurement": "fold change (FC)", "setting": "Klebsiella pneumoniae [5]", "result": ">=1024"}, {"measurement": "MIC80", "setting": "Pseudomonas aeruginosa [6]", "result": 1, "unit": "µg/mL"}, {"measurement": "MIC80", "setting": "Pseudomonas aeruginosa [7]", "result": 1, "unit": "µg/mL"}, {"measurement": "MIC80", "setting": "Pseudomonas aeruginosa [8]", "result": 1, "unit": "µg/mL"}]}, {"smiles": "Cl.Cl.Cl.Cl.Cl.NC[C@H]1O[C@H](O[C@H]2[C@H](OCCCCCCCCCCCCN3CCN(c4cc5c(cc4F)c(=O)c(C(=O)O)cn5C4CC4)CC3)[C@@H](O)[C@H](N)C[C@@H]2N)[C@H](N)C[C@@H]1O", "values": [{"measurement": "fold change (FC)", "setting": "Acinetobacter baumannii [9]", "result": 2}, {"measurement": "fold change (FC)", "setting": "Klebsiella pneumoniae [10]", "result": 2}, {"measurement": "Activity", "setting": "Pseudomonas aeruginosa [11]", "result": 100, "unit": "%"}, {"measurement": "survival at 50 mg/kg", "setting": "Pseudomonas aeruginosa [12]", "result": 33, "unit": "%"}, {"measurement": "MIC", "setting": "Escherichia coli", "result": "> 128", "unit": "µg/mL"}, {"measurement": "MIC", "setting": "Acinetobacter baumannii [13]", "result": 128, "unit": "µg/mL"}, {"measurement": "MIC", "setting": "Acinetobacter baumannii [14]", "result": 128, "unit": "µg/mL"}]}, {"smiles": "Cl.Cl.Cl.Cl.Cl.Cl.NC[C@H]1O[C@H](O[C@H]2[C@H](OCCCCCCCCCCN3CCN(Cc4cccc5ccccc45)CC3)[C@@H](O)[C@H](N)C[C@@H]2N)[C@H](N)C[C@@H]1O", "values": [{"measurement": "fold change (FC)", "setting": "Pseudomonas aeruginosa [15]", "result": 8}, {"measurement": "fold change (FC)", "setting": "Pseudomonas aeruginosa [16]", "result": 8}, {"measurement": "fold change (FC)", "setting": "Pseudomonas aeruginosa [17]", "result": 8}, {"measurement": "fold change (FC)", "setting": "Pseudomonas aeruginosa [18]", "result": 16}]}]}
